In PMC6447837 (Cancer Science, 2019):

How the values were obtained:
Aspc‐1 cells [1] = assay: Annexin V/PI apoptosis assay; type: cell-based, human; settings: 24 hours
Method in brief: (§1)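 Cells were treated with a range of concentrations for 24 hours, washed with PBS, then stained with annexin V‑FITC and propidium iodide for 15 minutes in the dark. […] Early (annexin V) and late (PI) apoptotic cells are reported as percentages, mean of n = 3 with SD.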

Bxpc‐3 cells [2] = assay: Annexin V/PI apoptosis assay; type: cell-based, human; settings: 24 hours
Method in brief: as §1

FOSL1 [3] = assay: Western blot, FOSL1 expression in intact cells; type: cell-based, human; settings: 10 PDAC cell lines, 12 hours
STAT3 [4] = assay: Western blot, STAT3 phosphorylation; type: cell-based, human; settings: Aspc‐1 and Bxpc‐3 cells, 12 hours
Method in brief: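 Aspc-1 and Bxpc-3 cells were grown overnight in complete medium and treated with test compound for 12 h. Cells were lysed in RIPA buffer and protein was quantified. Lysates were run on SDS-PAGE and transferred to PVDF, then blocked 2 h in TBS-T with 5% non-fat milk. Blots were probed for pAKT Ser473, pERK Thr202/Tyr204, pSTAT3 Tyr705, the matching total proteins and β-actin. Detection was by enhanced chemiluminescence.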

Aspc‐1 xenograft = assay: Subcutaneous xenograft model; type: in vivo, NOD‐SCID mice; settings: Aspc‐1 model; LY‐1816 20 or 40 mg/kg/d p.o.; dasatinib 40 mg/kg/d p.o.; gemcitabine 80 mg/kg once a week
Method in brief: (§2)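 Female NOD‑SCID mice bearing s.c. right‑flank tumors (5 × 10⁶–1 × 10⁷ cells injected) were randomized at 100–200 mm³ (6–7 per group). They received test compound in 25% PEG400/5% DMSO/water by oral gavage once daily for 18 days, or vehicle. Tumors were measured by caliper every 3 days, with volume = length × width² × 0.5.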

Bxpc‐3 xenograft = assay: Subcutaneous xenograft model; type: in vivo, NOD‐SCID mice; settings: Bxpc‐3 model; LY‐1816 20 or 40 mg/kg/d p.o.; dasatinib 40 mg/kg/d p.o.; gemcitabine 80 mg/kg once a week
Method in brief: as §2

STAT3 [5] = assay: Immunohistochemistry of xenograft tumor tissues; type: in vivo, NOD‐SCID mice; settings: Aspc‐1 and Bxpc‐3 models; LY‐1816 and dasatinib 40 mg/kg/d p.o., gemcitabine 80 mg/kg/wk; IHC
Method in brief: (§3)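 Six-week-old female NOD-SCID mice received 5 × 10⁶ to 1 × 10⁷ cells s.c. in the right flank. Treatment began at about 200 mm³. Test compound (40 mg/kg/d) was given once daily by oral gavage in 25% PEG400 plus 5% DMSO in water. Tumors were resected at the end of dosing. Frozen sections were immunostained and imaged by light microscopy.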

FOSL1 [6] = assay: Immunohistochemistry of xenograft tumor tissues; type: in vivo, NOD‐SCID mice; settings: Aspc‐1 and Bxpc‐3 models; LY‐1816 and dasatinib 40 mg/kg/d p.o., gemcitabine 80 mg/kg/wk; IHC
Method in brief: as §3

Aspc‐1 cells [7] = assay: Transwell invasion assay; type: cell-based, human
Method in brief: (§4)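 Inserts were precoated with polymerized collagen type I. Cells were seeded on the insert bottom in serum‑free medium with serial dilutions of test compound or vehicle, with 10% FBS medium in the lower chamber. After one day, cells were stained with calcein‑AM and optical sections taken at 10‑μm intervals. Invasion was scored as cells moving >20 μm into collagen; n = 3, mean with SD.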

Bxpc‐3 cells [8] = assay: Transwell invasion assay; type: cell-based, human
Method in brief: as §4

Src [9] = target: Src (Homo sapiens, UniProt P12931); type: cell-based; settings: 10 PDAC cell lines; 12 hours; western blot
Src [10] = assay: Immunohistochemistry of xenograft tumor tissues; type: in vivo, NOD‐SCID mice; settings: Aspc‐1 and Bxpc‐3 models; LY‐1816 and dasatinib 40 mg/kg/d p.o., gemcitabine 80 mg/kg/wk; IHC
cleaved caspase‐3 = assay: Immunohistochemistry of xenograft tumor tissues; type: in vivo, NOD‐SCID mice; settings: xenograft models; LY‐1816 40 mg/kg/d p.o., gemcitabine 80 mg/kg/wk; IHC
Method in brief: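 Aspc‑1 or Bxpc‑3 s.c. tumors in NOD‑SCID mice were dosed p.o. daily from about 200 mm³, with vehicle controls. At study end, tumors were resected. Frozen sections were immunostained and imaged by light microscopy, and cleaved caspase‑3‑positive cells were counted.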

Aspc‐1 cells [11] = assay: Wound healing assay; type: cell-based, human; settings: 18 hours
Bxpc‐3 cells [12] = assay: Wound healing assay; type: cell-based, human; settings: 18 hours

Src (Homo sapiens, UniProt P12931), sequence (P12931 whole entry): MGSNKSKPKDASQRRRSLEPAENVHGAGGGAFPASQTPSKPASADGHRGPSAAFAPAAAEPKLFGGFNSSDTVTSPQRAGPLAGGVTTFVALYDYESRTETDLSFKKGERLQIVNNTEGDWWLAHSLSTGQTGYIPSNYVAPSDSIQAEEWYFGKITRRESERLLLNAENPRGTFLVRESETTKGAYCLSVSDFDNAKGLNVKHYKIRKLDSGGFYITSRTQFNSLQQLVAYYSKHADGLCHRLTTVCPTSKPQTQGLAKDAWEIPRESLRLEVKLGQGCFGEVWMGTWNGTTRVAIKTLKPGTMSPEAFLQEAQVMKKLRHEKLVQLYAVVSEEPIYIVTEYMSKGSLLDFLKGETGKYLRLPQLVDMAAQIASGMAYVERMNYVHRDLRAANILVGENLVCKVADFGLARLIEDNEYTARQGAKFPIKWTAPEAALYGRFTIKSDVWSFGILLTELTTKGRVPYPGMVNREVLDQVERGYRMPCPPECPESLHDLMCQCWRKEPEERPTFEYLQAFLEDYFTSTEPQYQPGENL

| Structure (SMILES) | apoptosis (annexin V and PI‐positive populations) (Aspc‐1 cells [1]) | apoptosis (annexin V and PI‐positive populations) (Bxpc‐3 cells [2]) | FOSL1 expression (FOSL1 [3]) | phosphorylation of STAT3 (STAT3 [4]) | antitumor activity (Aspc‐1 xenograft) | antitumor activity (Bxpc‐3 xenograft) | phosphorylation of STAT3 in tumor tissues (STAT3 [5]) | expression of FOSL1 in tumor tissues (FOSL1 [6]) | cell invasion (Aspc‐1 cells [7]) | cell invasion (Bxpc‐3 cells [8]) | phosphorylation of Src (Src [9]) | phosphorylation of Src in tumor tissues (Src [10]) | cleaved caspase‐3 stain in tumor tissues (cleaved caspase‐3) | cell migration (Aspc‐1 cells [11]) | cell migration (Bxpc‐3 cells [12]) |
| --- | --- | --- | --- | --- | --- | --- | --- | --- | --- | --- | --- | --- | --- | --- | --- |
| Cc1nc(Nc2ncc(C(=O)Nc3c(C)cccc3Cl)s2)cc(N2CCN(CCO)CC2)n1 [dasatinib] | also could induce apoptosis | also could induce apoptosis | slight influence on FOSL1 expression | very weak or no impact on the phosphorylation of STAT3 | also showed antitumor activities | also showed antitumor activities | very weak or no influence on the phosphorylation of STAT3 or the expression of FOSL1 | very weak or no influence on the phosphorylation of STAT3 or the expression of FOSL1 | poor ability to block cell invasion | poor ability to block cell invasion |  |  |  |  |  |
| Nc1ccn([C@@H]2O[C@H](CO)[C@@H](O)C2(F)F)c(=O)n1 [gemcitabine, reference compound] | also could induce apoptosis | also could induce apoptosis | little inhibitory effect against Src and FOSL1 expression |  | also showed antitumor activities | also showed antitumor activities | did not evidently inhibit the activities of Src or STAT3, nor FOSL1 expression | did not evidently inhibit the activities of Src or STAT3, nor FOSL1 expression | poor ability to block cell invasion | poor ability to block cell invasion | little inhibitory effect against Src and FOSL1 expression | did not evidently inhibit the activities of Src or STAT3, nor FOSL1 expression | increase in the number of cleaved caspase‐3‐positive cells | very weak activity in blocking cell migration | very weak activity in blocking cell migration |
